Test results published in ChEMBL document CHEMBL4715736, “Identification of anticancer agents based on the thieno[2,3-b]pyridine and 1H-pyrazole molecular scaffolds” (2016).

Legend:
Assay type in all cases: functional
HT-29 = test: Growth inhibition of human HT-29 cells assessed as cell growth at 0.01 uM incubated for 48 hrs by sulforhodamine B assay relative to control; settings: read-out: Activity
ACHN = test: Growth inhibition of human ACHN cells incubated for 48 hrs by sulforhodamine B assay
Procedure, shortened: (§1)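 NCI Developmental Therapeutics Program NCI60 panel. Compounds that were active in the 10 µM one-dose screen went on to dose–response testing. Growth at each concentration is expressed relative to untreated control (100%). GI50 (concentration giving 50% of maximal inhibition of proliferation) and TGI (concentration giving total growth inhibition) were derived from the curves.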

DU-145 [1] = test: Growth inhibition of human DU-145 cells incubated for 48 hrs by sulforhodamine B assay; procedure, shortened: as §1
BT-549 [2] = test: Growth inhibition of human BT-549 cells assessed as cell growth at 1 uM incubated for 48 hrs by sulforhodamine B assay relative to control; settings: read-out: Activity
TK-10 = test: Growth inhibition of human TK-10 cells assessed as cell growth at 0.1 uM incubated for 48 hrs by sulforhodamine B assay relative to control; settings: read-out: Activity
UO-31 [3] = test: Growth inhibition of human UO-31 cells assessed as cell growth at 0.1 uM incubated for 48 hrs by sulforhodamine B assay relative to control; settings: read-out: Activity
NCI/ADR-RES = test: Growth inhibition of human NCI/ADR-RES cells assessed as cell growth at 100 uM incubated for 48 hrs by sulforhodamine B assay relative to control; settings: read-out: Activity
UACC-257 = test: Growth inhibition of human UACC-257 cells assessed as cell growth at 1 uM incubated for 48 hrs by sulforhodamine B assay relative to control; settings: read-out: Activity
NCI-H522 [4] = test: Growth inhibition of human NCI-H522 cells assessed as cell growth at 0.1 uM incubated for 48 hrs by sulforhodamine B assay relative to control; settings: read-out: Activity
MDA-MB-435 = test: Growth inhibition of human MDA-MB-435 cells assessed as cell growth at 100 uM incubated for 48 hrs by sulforhodamine B assay relative to control; settings: read-out: Activity
CAKI-1 = test: Growth inhibition of human CAKI-1 cells assessed as cell growth at 0.1 uM incubated for 48 hrs by sulforhodamine B assay relative to control; settings: read-out: Activity; procedure, shortened: as §1
COLO 205 = test: Growth inhibition of human COLO 205 cells incubated for 48 hrs by sulforhodamine B assay; procedure, shortened: as §1
HOP-92 = test: Growth inhibition of human HOP-92 cells assessed as cell growth at 1 uM incubated for 48 hrs by sulforhodamine B assay relative to control; settings: read-out: Activity
UO-31 [5] = test: Growth inhibition of human UO-31 cells incubated for 48 hrs by sulforhodamine B assay
Procedure, shortened: (§2)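 NCI DTP 60-line human tumour panel. Dose-response curves were run only for ligands active in the initial 10 µM screen. GI50 (concentration giving 50% of maximal inhibition of proliferation) and TGI (concentration giving total growth inhibition) were derived from these curves.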

SK-MEL-28 [6] = test: Growth inhibition of human SK-MEL-28 cells assessed as cell growth at 100 uM incubated for 48 hrs by sulforhodamine B assay relative to control; settings: read-out: Activity
SN12C = test: Growth inhibition of human SN12C cells assessed as cell growth at 0.1 uM incubated for 48 hrs by sulforhodamine B assay relative to control; settings: read-out: Activity
SNB-19 = test: Growth inhibition of human SNB-19 cells assessed as cell growth at 100 uM incubated for 48 hrs by sulforhodamine B assay relative to control; settings: read-out: Activity
OVCAR-4 = test: Growth inhibition of human OVCAR-4 cells assessed as cell growth at 1 uM incubated for 48 hrs by sulforhodamine B assay relative to control; settings: read-out: Activity
SR = test: Growth inhibition of human SR cells assessed as cell growth at 1 uM incubated for 48 hrs by sulforhodamine B assay relative to control; settings: read-out: Activity
MDA-MB-231 [7] = test: Growth inhibition of human MDA-MB-231 cells assessed as cell growth at 0.1 uM incubated for 48 hrs by sulforhodamine B assay relative to control; settings: read-out: Activity
NCI-H522 [8] = test: Growth inhibition of human NCI-H522 cells assessed as cell growth at 100 uM incubated for 48 hrs by sulforhodamine B assay relative to control; settings: read-out: Activity
MDA-MB-231 [9] = test: Growth inhibition of human MDA-MB-231 cells incubated for 48 hrs by sulforhodamine B assay
Procedure, shortened: (§3)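 NCI60 panel at the NCI Developmental Therapeutics Program. Only compounds active in the 10 µM screen went to dose-response testing. GI50, the concentration giving 50% of maximal inhibition of proliferation, and TGI, the concentration giving total growth inhibition, were derived from the dose-response curves.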

NCI-H23 [10] = test: Growth inhibition of human NCI-H23 cells assessed as cell growth at 1 uM incubated for 48 hrs by sulforhodamine B assay relative to control; settings: read-out: Activity
NCI-H23 [11] = test: Growth inhibition of human NCI-H23 cells incubated for 48 hrs by sulforhodamine B assay; procedure, shortened: as §3
Malme-3M [12] = test: Growth inhibition of human Malme-3M cells assessed as cell growth at 100 uM incubated for 48 hrs by sulforhodamine B assay relative to control; settings: read-out: Activity
MDA-MB-231 [13] = test: Growth inhibition of human MDA-MB-231 cells assessed as cell growth at 0.01 uM incubated for 48 hrs by sulforhodamine B assay relative to control; settings: read-out: Activity
OVCAR-3 = test: Growth inhibition of human OVCAR-3 cells incubated for 48 hrs by sulforhodamine B assay; procedure, shortened: as §2
CCRF-CEM = test: Growth inhibition of human CCRF-CEM cells incubated for 48 hrs by sulforhodamine B assay; procedure, shortened: as §1
DU-145 [14] = test: Growth inhibition of human DU-145 cells assessed as cell growth at 0.1 uM incubated for 48 hrs by sulforhodamine B assay relative to control; settings: read-out: Activity; procedure, shortened: as §1
BT-549 [15] = test: Growth inhibition of human BT-549 cells assessed as cell growth at 100 uM incubated for 48 hrs by sulforhodamine B assay relative to control; settings: read-out: Activity
KM12 = test: Growth inhibition of human KM12 cells incubated for 48 hrs by sulforhodamine B assay; procedure, shortened: as §3
SK-MEL-28 [16] = test: Growth inhibition of human SK-MEL-28 cells incubated for 48 hrs by sulforhodamine B assay; procedure, shortened: as §2
Malme-3M [17] = test: Growth inhibition of human Malme-3M cells assessed as cell growth at 1 uM incubated for 48 hrs by sulforhodamine B assay relative to control; settings: read-out: Activity
DU-145 [18] = test: Growth inhibition of human DU-145 cells assessed as cell growth at 0.01 uM incubated for 48 hrs by sulforhodamine B assay relative to control; settings: read-out: Activity; procedure, shortened: as §1
[19] = read-out: LC50 (the source's name)

SMILES: Cc1cc(C)c(NC(=O)c2sc3nc4c(cc3c2N)CN(Cc2ccccc2)CC4)c(C)c1
- growth at 0.01 µM (HT-29): 105%
- GI50 (ACHN): 6.31 µM
- TGI (ACHN): > 100 µM
- CC50 (ACHN; [19]): > 100 µM
- GI50 (DU-145 [1]): 2.62 µM
- TGI (DU-145 [1]): 7.65 µM
- CC50 (DU-145 [1]; [19]): > 100 µM
- growth at 1 µM (BT-549 [2]): 81%
- growth at 0.1 µM (TK-10): 104%
- growth at 0.1 µM (UO-31 [3]): 88%
- growth at 100 µM (NCI/ADR-RES): -11%
- growth at 1 µM (UACC-257): 80%
- growth at 0.1 µM (NCI-H522 [4]): 97%
- growth at 100 µM (MDA-MB-435): -58%
- growth at 0.1 µM (CAKI-1): 90%
- GI50 (COLO 205): 2.98 µM
- LC50 (concentration killing 50% of cells) (COLO 205): 68.8 µM
- TGI (COLO 205): 10.1 µM
- growth at 1 µM (HOP-92): 49%
- GI50 (UO-31 [5]): 4.78 µM
- TGI (UO-31 [5]): 93.9 µM
- CC50 (UO-31 [5]; [19]): > 100 µM
- growth at 100 µM (SK-MEL-28 [6]): -30%
- growth at 0.1 µM (SN12C): 101%
- growth at 100 µM (SNB-19): 25%
- growth at 1 µM (OVCAR-4): 77%
- growth at 1 µM (SR): 68%
- growth at 0.1 µM (MDA-MB-231 [7]): 101%
- growth at 100 µM (NCI-H522 [8]): -29%
- GI50 (MDA-MB-231 [9]): 5.75 µM
- TGI (MDA-MB-231 [9]): 58.9 µM
- CC50 (MDA-MB-231 [9]; [19]): > 100 µM
- growth at 1 µM (NCI-H23 [10]): 93%
- GI50 (NCI-H23 [11]): 4.51 µM
- LC50 (50% lethal concentration) (NCI-H23 [11]): > 100 µM
- TGI (NCI-H23 [11]): > 100 µM
- growth at 100 µM (Malme-3M [12]): -17%
- growth at 0.01 µM (MDA-MB-231 [13]): 100%
- GI50 (OVCAR-3): 2.32 µM
- TGI (OVCAR-3): 12.6 µM
- CC50 (OVCAR-3; [19]): > 100 µM
- GI50 (CCRF-CEM): 3.16 µM
- LC50 (CCRF-CEM): > 100 µM
- TGI (CCRF-CEM): 59.7 µM
- growth at 0.1 µM (DU-145 [14]): 101%
- growth at 100 µM (BT-549 [15]): -9%
- GI50 (KM12): 3.26 µM
- LC50 (KM12): > 100 µM
- TGI (KM12): 43.1 µM
- GI50 (SK-MEL-28 [16]): 6.97 µM
- LC50 (SK-MEL-28 [16]): > 100 µM
- TGI (SK-MEL-28 [16]): 40.4 µM
- growth at 1 µM (Malme-3M [17]): 76%
- growth at 0.01 µM (DU-145 [18]): 104%
